Sampled rows, rich in hits. Any-hit rate of the full collection: about 4.7%.
HTR2A ag: mouse Htr2a agonists via beta-arrestin recruitment, primary screen, cell-based, luminescence. 5-hydroxytryptamine receptor 2A (Mus musculus), P35363. CHO-K1 mHTR2A beta-arrestin complementation; percent of 30 µM serotonin response. activation, % at 7.6 µM. actives 0.66% (n = 360,000);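 active = activation above a run cutoff, the mean activation of all tested compounds plus 3 SD, cut at about 14% in these data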;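 also: 0% = plate median of compound wells and 100% = 30 µM serotonin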
Target sequence (P35363 whole entry, looked up): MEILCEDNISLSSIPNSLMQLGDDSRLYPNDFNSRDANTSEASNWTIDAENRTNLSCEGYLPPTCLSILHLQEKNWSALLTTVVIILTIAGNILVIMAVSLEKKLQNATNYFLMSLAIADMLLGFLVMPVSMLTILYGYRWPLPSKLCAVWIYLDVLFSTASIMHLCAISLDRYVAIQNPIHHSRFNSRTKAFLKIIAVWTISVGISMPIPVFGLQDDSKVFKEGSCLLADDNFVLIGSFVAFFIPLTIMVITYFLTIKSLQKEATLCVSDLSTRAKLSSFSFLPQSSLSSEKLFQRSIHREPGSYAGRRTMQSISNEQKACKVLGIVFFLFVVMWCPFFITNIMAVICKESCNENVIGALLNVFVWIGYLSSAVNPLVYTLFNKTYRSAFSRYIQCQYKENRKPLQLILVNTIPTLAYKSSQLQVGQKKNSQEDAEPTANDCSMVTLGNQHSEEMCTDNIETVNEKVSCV
GAA850 FXN act: FXN promoter activators, primary screen, cell-based, luciferase luminescence, HEK293 lucGAA850; HEK293 lucGAA850 FXN promoter luciferase reporter, 24 h; percent of 10 µM SAHA response; activation, % at 6 µM; actives 0.56% (n = 360,000); AID 540364, 2011;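 active = activation above the average of all compounds screened plus 3 SD, cutoff fixed separately per campaign, cut at about 7.5% in these data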;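 also: 0% = DMSO wells and 100% = 10 µM SAHA wells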
MC4R antag cAMP: MC4R antagonists of cAMP signaling, primary screen, cell-based, TR-FRET, antagonist arm of biased-ligand search; Melanocortin receptor 4 (Homo sapiens), P32245; MC4R-expressing cells, MTII-stimulated cAMP, LANCE TR-FRET; inhibition, % at 6.5 µM; actives 0.48% (n = 360,000); AID 540295, 2011;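 active = inhibition above its plate's cutoff, the mean of tested wells on that plate plus 3 SD, cut at about 29% in these data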;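 also: 0% = Melanotan II alone and 100% = Melanotan II plus saturating MCL0020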
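system = U2OS cells with stable human MC4R expression | also added = Melanotan II challenge after compound preincubation | dosing = one concentration, 6.5 µM nominal | incubation = compound 30 min, challenge 1 h, detection 1 h | measured by = TR-FRET with Eu-cAMP and labeled anti-cAMP, 671 nm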
AHR activator: AHR activators, primary screen, cell-based, luminescence, luciferase reporter, human | Aryl hydrocarbon receptor (Homo sapiens), P35869 | AID 2796, 2010 | activation, % at 5 µM | AHR-responsive luciferase reporter cells | actives 2.5% (n = 320,000); in the data active = activation above about 47%;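 also: 0% = vehicle wells and 100% = reference agonist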
MC4R barr agon: MC4R agonists recruiting beta-arrestin, primary screen, cell-based, luminescence, agonist arm of biased-ligand search. Melanocortin receptor 4 (Homo sapiens), P32245. U2OS MC4R beta-arrestin complementation; percent of melanotan II response, DMSO zero. activation, % at 8.9 µM. actives 0.98% (n = 360,000). AID 540308, 2011;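 active = activation above a per-plate cutoff, the mean activation of sample wells on that plate plus 3 SD, cut at about 8% in these data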
OPRM1 ag: OPRM1 agonists via beta-arrestin recruitment, confirmation, counter-screen for mouse HTR2A agonist project, cell-based, luminescence, single concentration | shares compounds with HTR2A ag | U2OS OPRM1 beta-arrestin PathHunter; DMSO 0%, DAMGO 9.3 µM 100% | activation, % at 9.3 µM | actives 5.3% (n = 2,300);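 active = mean activation above the mean of DMSO-only wells plus 3 SD, cut at about 0.5% in these data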
HTR2A ag conf: mouse HTR2A agonists, beta-arrestin recruitment, confirmation, cell-based, luminescence, CHO-K1 PathHunter, triplicate; shares compounds with HTR2A ag; DMSO 0%, 30 µM serotonin 100%; activation, % at 7.6 µM; actives 19% (n = 2,300);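 active = mean activation across triplicates above the hit threshold derived in the original primary screen, cut at about 15% in these data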
* marks the source's active call; other numbers are inactive results.

Screening Nc1cc(=O)[nH]c(SCc2csc(-c3ccccc3)n2)n1 returned HTR2A ag 19*, GAA850 FXN act 3, MC4R antag cAMP 4, AHR activator 3, MC4R barr agon 0, OPRM1 ag -1 and HTR2A ag conf -3.
Screening O=C(c1ccc(-n2cncn2)c([N+](=O)[O-])c1)N1CCN(S(=O)(=O)c2c(F)cccc2F)CC1 returned HTR2A ag 16*, GAA850 FXN act 0, MC4R antag cAMP -2, AHR activator -1, MC4R barr agon -4, OPRM1 ag 0 and HTR2A ag conf -3.
For CCOC(=O)[C@]12CCC=C1N(Cc1ccccc1)C(=O)[C@H](CC(=O)NCC13CC4CC(CC(C4)C1)C3)C2 the results were HTR2A ag -1.
CCOC(=O)CSc1ccc(S(=O)(=O)N(CC)CC)cc1[N+](=O)[O-] was read as HTR2A ag 17*, GAA850 FXN act 1, MC4R antag cAMP 26, AHR activator 2, MC4R barr agon -2, OPRM1 ag -1 and HTR2A ag conf -4.
For COc1ccccc1NC(=O)Nc1nc(CC(=O)N2CCN(c3ccccc3F)CC2)cs1 the results were HTR2A ag 15*, GAA850 FXN act -1, MC4R antag cAMP 4, AHR activator 11, MC4R barr agon 1, OPRM1 ag 0 and HTR2A ag conf 0.
`Cc1cccc(N2C(=O)CS/C2=N\NC(=O)c2ccc(Br)cc2)c1C` gave HTR2A ag 15*, GAA850 FXN act 4, MC4R antag cAMP 6, AHR activator 7, MC4R barr agon 0, OPRM1 ag -1 and HTR2A ag conf -1.
`CCOc1ccc(C(=O)Nc2ccc3[nH]ncc3c2)cc1` gave HTR2A ag -4, GAA850 FXN act 4, MC4R antag cAMP -2, AHR activator 47 and MC4R barr agon -2.
Screening O=C(Cn1c(=O)c2cccn2c2cccnc21)N1CCN(c2ccc(Cl)cc2)CC1 returned HTR2A ag 15*, GAA850 FXN act 1, MC4R antag cAMP -3, AHR activator 1, MC4R barr agon 1, OPRM1 ag -1 and HTR2A ag conf -1.
For COc1ccc2[nH]cc(CCNC(=O)C3CC(=O)N(c4ccc(Cl)cc4)C3)c2c1 (stereo not drawn) the results were HTR2A ag 16*, GAA850 FXN act 1, MC4R antag cAMP 2, AHR activator 10, MC4R barr agon -1, OPRM1 ag -1 and HTR2A ag conf 3.
Cc1ccc(C(=O)N2CCN(c3ncccn3)CC2)o1 was read as HTR2A ag 4, GAA850 FXN act -2, MC4R antag cAMP -4, AHR activator -3 and MC4R barr agon -1.
`C[C@@]12C(=O)N(c3cccc(Cl)c3)C(=O)N1[C@H](c1ccc(Cl)cc1)[C@@H]1C(=O)N(C3CCCCC3)C(=O)[C@@H]12` gave HTR2A ag 5, GAA850 FXN act 7, MC4R antag cAMP 8, AHR activator 2 and MC4R barr agon 0.
O=C(Cc1nc2ccccc2[nH]1)N/N=C/c1ccccc1 was read as HTR2A ag 4, GAA850 FXN act 3, MC4R antag cAMP 8, AHR activator 11 and MC4R barr agon 0.
For O=C(C[n+]1cc[nH]c1)c1ccc(Cl)cc1 the results were HTR2A ag 5, GAA850 FXN act -1, MC4R antag cAMP -1 and MC4R barr agon -2.
For COc1cccc(C(=O)NCC(=O)OCC(=O)Nc2cc(OC)c([N+](=O)[O-])cc2C)c1 the results were HTR2A ag 17*, GAA850 FXN act 2, MC4R antag cAMP 4, AHR activator 20, MC4R barr agon 2, OPRM1 ag -1 and HTR2A ag conf -4.
For Cc1cc(NS(=O)(=O)c2ccc(NC(=S)NC(=O)c3cccc(S(=O)(=O)N(C)C)c3)cc2)no1 the results were HTR2A ag 16*, GAA850 FXN act 0, MC4R antag cAMP 7, AHR activator -2, MC4R barr agon -3, OPRM1 ag -1 and HTR2A ag conf -4.
`Cc1ccc(C(=O)C[n+]2cccc3ccccc32)cc1` gave HTR2A ag -6, GAA850 FXN act 2, MC4R antag cAMP 0, AHR activator 22 and MC4R barr agon 2.
Screening Nc1c(C(=O)NCC2CCCO2)sc2nc3c(c(-c4ccco4)c12)CC/C3=C\c1ccco1 (stereo not drawn) returned HTR2A ag 4, GAA850 FXN act 2, MC4R antag cAMP 6 and MC4R barr agon -1.
For CN(CC(=O)Nc1ccccc1Br)C(=O)c1cc2c(s1)CCCCC2 the results were HTR2A ag 17*, GAA850 FXN act 4, MC4R antag cAMP 7, AHR activator 4, MC4R barr agon -1, OPRM1 ag 0 and HTR2A ag conf 0.
`O=C(NCCCn1ccnc1)/C(=C\c1ccco1)NC(=O)c1ccco1` gave HTR2A ag 15*, GAA850 FXN act 1, MC4R antag cAMP 2, AHR activator 5, MC4R barr agon -2, OPRM1 ag -1 and HTR2A ag conf -3.
COc1ccccc1NC(=O)c1ccccc1SCC(=O)N1CCCC1 was read as HTR2A ag 14*, GAA850 FXN act -1, MC4R antag cAMP 6, MC4R barr agon -2, OPRM1 ag -1 and HTR2A ag conf -4.
`Cc1ccc2c(C)c(C(=O)Nc3cccnc3)oc2c1C` gave HTR2A ag -3, GAA850 FXN act 0, MC4R antag cAMP 2 and MC4R barr agon 1.
Screening Cc1ccc(C)c(NS(=O)(=O)c2ccc(-n3cccn3)cc2)c1 returned HTR2A ag -3, GAA850 FXN act 0, MC4R antag cAMP 3 and MC4R barr agon 0.
For COc1ccc2cc(/C=N/NC(=O)CN(c3ccccc3C)S(=O)(=O)c3ccccc3)c(Cl)nc2c1 the results were HTR2A ag 16*, GAA850 FXN act 2, MC4R antag cAMP 11, AHR activator 1, MC4R barr agon -2, OPRM1 ag -1 and HTR2A ag conf -4.

Bioassay records (PubChem)
